Test results: ChEMBL document CHEMBL2177027, “Exploring the directionality of 5-substitutions in a new series of 5-alkylaminopyrazolo[4,3-e]1,2,4-triazolo[1,5-c]pyrimidine as a strategy to design novel human a(3) adenosine receptor antagonists” (J Med Chem, 2012)
pKi: −log10 of the molar value.

Columns and labels:
Adenosine receptor A2a = Adenosine receptor A2a (Homo sapiens, UniProt P29274); experiment: Displacement of [3H]NECA from human adenosine A2A receptor expressed in CHO cell membrane; assay type: cell membranes
Chain of Adenosine receptor A2a (P29274 whole entry, the tested form may be a part): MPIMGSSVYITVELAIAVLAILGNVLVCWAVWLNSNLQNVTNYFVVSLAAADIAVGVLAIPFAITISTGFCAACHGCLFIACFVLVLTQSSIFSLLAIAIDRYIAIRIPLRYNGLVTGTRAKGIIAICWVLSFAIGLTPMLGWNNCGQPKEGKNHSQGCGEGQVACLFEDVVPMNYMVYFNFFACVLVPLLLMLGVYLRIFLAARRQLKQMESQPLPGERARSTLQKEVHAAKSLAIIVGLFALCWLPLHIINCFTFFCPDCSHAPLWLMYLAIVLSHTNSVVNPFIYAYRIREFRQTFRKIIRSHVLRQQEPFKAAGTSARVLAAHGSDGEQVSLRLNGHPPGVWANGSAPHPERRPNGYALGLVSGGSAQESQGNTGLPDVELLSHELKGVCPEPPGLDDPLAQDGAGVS
Method in brief: (§1)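 CHO cells stably transfected with the human receptor subtype. Membranes were prepared by a 1000g spin to clear fragments and nuclei, then pelleted from the supernatant at 100 000g. Pellet was resuspended in the respective binding buffer, frozen in liquid nitrogen and stored until radioligand competition binding.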

Adenosine receptor A2b = target: T1, Adenosine receptor A2b (Homo sapiens, UniProt P29275); experiment: Antagonist activity at human adenosine A2B receptor expressed in CHO cells assessed as NECA-induced adenylate cyclase activity; assay type: functional, cell-based
T1 sequence (P29275 whole entry): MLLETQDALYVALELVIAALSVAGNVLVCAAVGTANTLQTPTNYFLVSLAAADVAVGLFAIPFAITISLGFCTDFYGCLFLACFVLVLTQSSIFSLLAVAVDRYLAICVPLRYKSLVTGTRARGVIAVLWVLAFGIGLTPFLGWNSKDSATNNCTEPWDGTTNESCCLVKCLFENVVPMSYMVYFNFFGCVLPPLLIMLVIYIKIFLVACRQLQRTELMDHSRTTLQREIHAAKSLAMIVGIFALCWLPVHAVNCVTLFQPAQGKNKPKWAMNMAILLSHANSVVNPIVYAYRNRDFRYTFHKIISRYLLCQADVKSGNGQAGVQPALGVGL
Method in brief: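 Membranes from stably transfected CHO cells made with a single high-speed spin of the homogenate. Incubated 20 min with about 150 000 cpm [α-³²P]ATP in mixture lacking EDTA and NaCl. IC50 taken from concentration-dependent inhibition of NECA-stimulated adenylyl cyclase using Hill equation.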

Adenosine receptor A3 = target: T2, Adenosine receptor A3 (Homo sapiens, UniProt P0DMS8); experiment: Displacement of [3H]NECA from human adenosine A3 receptor expressed in CHO cell membrane; assay type: cell membranes; method in brief: as §1
T2 sequence (P0DMS8 whole entry): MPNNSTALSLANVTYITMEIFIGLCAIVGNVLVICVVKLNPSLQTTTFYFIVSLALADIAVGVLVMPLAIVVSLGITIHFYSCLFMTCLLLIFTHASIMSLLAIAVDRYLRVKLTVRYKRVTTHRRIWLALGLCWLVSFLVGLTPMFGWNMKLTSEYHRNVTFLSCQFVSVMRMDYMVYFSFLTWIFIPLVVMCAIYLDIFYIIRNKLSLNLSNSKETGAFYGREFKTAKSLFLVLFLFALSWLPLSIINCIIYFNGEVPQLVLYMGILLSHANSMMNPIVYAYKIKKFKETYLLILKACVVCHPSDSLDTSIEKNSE

[1] = Selectivity ratio of Ki for human adenosine A1 receptor expressed in CHO cell membrane to Ki for human adenosine A2A receptor expressed in CHO cell membrane; assay type: cell-based
[2] = Selectivity ratio of Ki for human adenosine A2A receptor expressed in CHO cell membrane to Ki for human adenosine A3 receptor expressed in CHO cell membrane; assay type: cell-based
Adenosine receptor A1 = target: T3, Adenosine receptor A1 (Homo sapiens, UniProt P30542); experiment: Displacement of [3H]CCPA from human adenosine A1 receptor expressed in CHO cell membrane; assay type: cell membranes; method in brief: as §1
T3 sequence (P30542 whole entry): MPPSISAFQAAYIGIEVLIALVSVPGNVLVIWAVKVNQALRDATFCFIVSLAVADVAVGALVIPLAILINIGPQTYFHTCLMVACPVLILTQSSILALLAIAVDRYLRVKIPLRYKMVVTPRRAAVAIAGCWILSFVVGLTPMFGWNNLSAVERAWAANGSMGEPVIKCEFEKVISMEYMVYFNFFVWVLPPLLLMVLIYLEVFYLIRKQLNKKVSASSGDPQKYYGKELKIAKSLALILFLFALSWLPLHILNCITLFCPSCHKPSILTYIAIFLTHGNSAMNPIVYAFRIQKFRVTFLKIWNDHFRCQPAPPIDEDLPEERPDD

[3] = target: Adenosine receptors; A1 & A3 (Homo sapiens) (UniProt P30542+P0DMS8); experiment: Selectivity ratio of Ki for human adenosine A1 receptor expressed in CHO cell membrane to Ki for human adenosine A3 receptor expressed in CHO cell membrane; assay type: cell-based

Row | SMILES | pKi (Adenosine receptor A2a) | pKi (Adenosine receptor A2b) | pKi (Adenosine receptor A3) | Ratio Ki [1] | Ratio Ki [2] | pKi (Adenosine receptor A1) | Ratio Ki [3]
1 | CCCCCNc1nc2nn(C)cc2c2nc(-c3ccco3)nn12 | 6.77 | 5.40 | 7.84 | 2.86 | 11.5 | 6.32 | 32.9
2 | CCCCC(CC)CNc1nc2nn(C)cc2c2nc(-c3ccco3)nn12 (stereo not drawn) | 6.29 | < 5.00 | 8.42 | 1.18 | 134 | 6.22 | 158
3 | CCOc1nc2nn(C)cc2c2nc(-c3ccco3)nn12 | 5.21 | < 5.00 | 6.74 | 1.27 | 33.6 | 5.11 | 42.6
4 | CC(C)Nc1nc2nn(C)cc2c2nc(-c3ccco3)nn12 | 6.41 | 5.01 | 7.47 | 0.86 | 11.4 | 6.48 | 9.76
5 | CCCCN(C)c1nc2nn(C)cc2c2nc(-c3ccco3)nn12 | 5.86 | < 5.00 | 7.44 | 0.77 | 37.6 | 5.97 | 28.9
6 | CCN(CC)c1nc2nn(C)cc2c2nc(-c3ccco3)nn12 | 6.10 | < 5.00 | 7.02 | 1.82 | 8.29 | 5.84 | 15.1
7 | CCC(C)Nc1nc2nn(C)cc2c2nc(-c3ccco3)nn12 (racemic) | 6.61 | 5.41 | 8.28 | 0.53 | 47.4 | 6.88 | 25
8 | Cn1cc2c(nc(NCCCCCO)n3nc(-c4ccco4)nc23)n1 | 6.91 | < 5.00 | 6.87 | 4.23 | 0.91 | 6.28 | 3.86
9 | Cn1cc2c(nc(NC3CCCCCC3)n3nc(-c4ccco4)nc23)n1 | 6.47 | 5.18 | 7.81 | 0.66 | 21.8 | 6.65 | 14.5
10 | C[C@H](Nc1nc2nn(C)cc2c2nc(-c3ccco3)nn12)c1ccccc1 | 7.26 | 5.28 | 9.52 | 6.12 | 184 | 6.47 | 1130
11 | Cn1cc2c(nc(NC3C4CC5CC(C4)CC3C5)n3nc(-c4ccco4)nc23)n1 (stereo not drawn) | 6.07 | < 5.00 | 7.73 | 0.88 | 45.1 | 6.12 | 39.9
12 | CN(C)c1nc2nn(C)cc2c2nc(-c3ccco3)nn12 | 5.99 | < 5.00 | 6.40 | 4.62 | 2.61 | 5.32 | 12.1
13 | Cn1cc2c(nc(N3CCCC3)n3nc(-c4ccco4)nc23)n1 | 6.88 | < 5.00 | 7.45 | 2.48 | 3.72 | 6.48 | 9.24
14 | COc1ccc(CNc2nc3nn(C)cc3c3nc(-c4ccco4)nn23)cc1OC | 7.19 | < 5.52 | 7.68 | 42.3 | 3.04 | 5.57 | 129
15 | Cn1cc2c(nc(N3CCOCC3)n3nc(-c4ccco4)nc23)n1 | 5.78 | < 5.00 | 6.29 | 1.45 | 3.25 | 5.62 | 4.71
16 | Cn1cc2c(nc(NCCc3c[nH]c4ccccc34)n3nc(-c4ccco4)nc23)n1 | 7.11 | 5.54 | 7.51 | 16.2 | 2.49 | 5.90 | 40.4
17 | CCCCCCC(C)Nc1nc2nn(C)cc2c2nc(-c3ccco3)nn12 (stereo not drawn) | 6.15 | < 5.00 | 7.62 | 0.38 | 29.4 | 6.58 | 11.1
18 | CN(c1nc2nn(C)cc2c2nc(-c3ccco3)nn12)C1CCCCC1 | 5.56 | < 5.00 | 7.49 | 0.37 | 83.5 | 5.99 | 31.2
19 | Cc1ccc(CNc2nc3nn(C)cc3c3nc(-c4ccco4)nn23)cc1 | 6.93 | 5.40 | 8.97 | 4.6 | 109 | 6.27 | 503
20 | Cn1cc2c(nc(Cl)n3nc(-c4ccco4)nc23)n1 | 4.52 | < 5.00 | 6.44 | 0.22 | 81.5 | 5.18 | 17.9
21 | COc1ccc(CCNc2nc3nn(C)cc3c3nc(-c4ccco4)nn23)cc1OC | 7.03 | 5.41 | 7.42 | 17.1 | 2.46 | 5.80 | 42
22 | Cn1cc2c(nc(NCCCO)n3nc(-c4ccco4)nc23)n1 | 6.81 | 5.03 | 6.62 | 1.37 | 0.64 | 6.67 | 0.88
23 | Cn1cc2c(nc(N(Cc3ccccc3)Cc3ccccc3)n3nc(-c4ccco4)nc23)n1 | 5.94 | < 5.00 | 6.39 | 0.62 | 2.85 | 6.15 | 1.76
24 | CC[C@H](C)Nc1nc2nn(C)cc2c2nc(-c3ccco3)nn12 | 6.61 | 5.59 | 7.96 | 0.53 | 22.2 | 6.89 | 11.7
25 | CNc1nc2nn(C)cc2c2nc(-c3ccco3)nn12 | 6.43 | 5.68 | 7.20 | 5.24 | 5.8 | 5.71 | 30.4
26 | Cn1cc2c(nc(NCCO)n3nc(-c4ccco4)nc23)n1 | 6.80 | 5.13 | 6.51 | 4.13 | 0.51 | 6.19 | 2.1
27 | Cn1cc2c(nc(NCc3ccc(F)cc3)n3nc(-c4ccco4)nc23)n1 | 7.06 | 5.50 | 8.31 | 9.41 | 17.8 | 6.08 | 167
28 | Cn1cc2c(nc(NC(C)(C)CC(C)(C)C)n3nc(-c4ccco4)nc23)n1 | 5.49 | < 5.00 | 6.89 | 0.3 | 24.8 | 6.01 | 7.55
29 | Cn1cc2c(nc(NCCc3ccccc3)n3nc(-c4ccco4)nc23)n1 | 7.34 | 5.55 | 7.28 | 15.9 | 0.87 | 6.13 | 13.9
